The text below walks through data of ChEMBL document CHEMBL1144139, “Immunosuppressive diterpenoids from Tripterygium wilfordii” (1999).

Common to all, as to type: functional
Test [1] relates to PBMC. Kind of test: Immunosuppressive activity against human PBMC assessed as inhibition of LPS-induced TNFalpha production at 10 ug/ml after 24 hrs by ELISA. The procedure, abridged: (§1)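 Heparinized whole blood from healthy volunteers, diluted to 30% in RPMI-1640 with penicillin/streptomycin, was mixed in equal volumes with LPS solution (3 µg/mL) and sample (3 mg/mL DMSO stock diluted 1:100; DMSO-only control). Incubated at 37 °C, 5% CO2. Supernatant cytokines measured by ELISA. Inhibition (%) = […] versus solvent control.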
(In an ELISA, binding on a coated surface is turned into a signal by an enzyme label.)

Test [2] relates to PBMC. Kind of test: Immunosuppressive activity against human PBMC assessed as inhibition of LPS-induced IL8 production at 10 ug/ml after 24 hrs by ELISA. The procedure, abridged:
as §1

Test [3] concerns PBMC. The experiment in a line: Immunosuppressive activity against human PBMC assessed as inhibition of LPS-induced IL1-beta production at 10 ug/ml after 24 hrs by ELISA. The procedure, abridged: as §1
Test [4] concerns PBMC. The experiment in a line: Immunosuppressive activity against human PBMC assessed as inhibition of LPS-induced IL4 production at 10 ug/ml after 24 hrs by ELISA. The procedure, abridged: as §1
The subject of test [5] is PBMC. The experiment in a line: Immunosuppressive activity against human PBMC assessed as inhibition of LPS-induced IL2 production at 10 ug/ml after 24 hrs by ELISA. The procedure, abridged: as §1
Test [6] relates to PBMC. Kind of test: Immunosuppressive activity against human PBMC assessed as inhibition of LPS-induced IFN-gamma production at 10 ug/ml after 24 hrs by ELISA. The procedure, abridged: as §1
Test [7] deals with PBMC. The experiment in a line: Immunosuppressive activity against human PBMC assessed as inhibition of LPS-induced TNFalpha production at 0.3 ug/ml after 24 hrs by ELISA.
The subject of test [8] is PBMC. Kind of test: Immunosuppressive activity against human PBMC assessed as inhibition of LPS-induced IL8 production at 0.3 ug/ml after 24 hrs by ELISA.
Test [9] concerns PBMC. Kind of test: Immunosuppressive activity against human PBMC assessed as inhibition of LPS-induced IL1-beta production at 0.3 ug/ml after 24 hrs by ELISA.
Test [10] deals with PBMC. Kind of test: Immunosuppressive activity against human PBMC assessed as inhibition of LPS-induced IL4 production at 0.3 ug/ml after 24 hrs by ELISA.
For test [11], the system named is PBMC. Kind of test: Immunosuppressive activity against human PBMC assessed as inhibition of LPS-induced IL2 production at 0.3 ug/ml after 24 hrs by ELISA.
Test [12] deals with PBMC. The experiment in a line: Immunosuppressive activity against human PBMC assessed as inhibition of LPS-induced IFN-gamma production at 0.3 ug/ml after 24 hrs by ELISA.

Active and inactive are the calls of the source. No cut-off for these calls is given here.

With `C[C@@]12CCC[C@@](C)(C(=O)O)[C@@H]1CC[C@@]13C[C@@H](CC[C@H]12)[C@@H](CO)C3`, the inhibition (as a rule, the drop in the measured response relative to a control, in per cent) at 10 µg/mL in [1] is 0%; in test [2], 4.2%; in test [3] it was -6.1%; in [4] it was 56.2%; in test [5], 35%; in test [6], 34%.
As to `C=C[C@]1(C)CC[C@@H]2[C@@]3(C)CCC[C@@](C)(C(=O)O)[C@@H]3CC[C@@]2(C)O1`, the inhibition at 10 µg/mL in [1] worked out at 49.9%; in test [2] it was 65.2%; in test [3] it was 36.1%; in test [4] it was 95.4%; in test [5], 100%; in test [6], 94%.
Regarding `C=C1C[C@H]2[C@@](C)(CO)C(=O)CC[C@]2(C)c2c(O)cc(C(C)C)c(OC)c21`, the result in test [1], in [2], in test [3], in [4], in test [5] and in test [6] was inactive.
Consider `CC(C)c1ccc2c(c1)CC[C@H]1[C@@](C)(CO)[C@@H](O)CC[C@]21C`, for which the outcome in test [1], in test [2], in test [3], in test [4], in test [5] and in [6] was inactive.
As to `C[C@@]12CCC[C@@](C)(C(=O)O)[C@@H]1CC[C@@]13C[C@@H](CC[C@H]12)[C@](C)(O)C3`, the outcome in [1], in [2], in test [3], in [4], in test [5] and in test [6] was inactive.
As to `C[C@]12C=CC(=O)C=C1CC[C@@H]1[C@@H]2[C@@H](O)C[C@@]2(C)[C@H]1CC[C@]2(O)C(=O)CO` [PREDNISOLONE], the inhibition at 0.3 µg/mL amounted to 88.5% in test [7]; 90.3% in [8]; 88.5% in test [9]; 96.1% in [10]; 93.9% in [11]; 95.4% in [12].
For `C[C@@]1(O)C[C@@]23CC[C@H]4[C@@]5(CCC[C@]4(C)C(=O)OC5)[C@@H]2CC[C@H]1C3` [TRIPTERIFORDIN], the inhibition at 10 µg/mL in test [1] stood at 76.8%; in test [2], 96.6%; in test [3], 75.7%; in test [4] it was 95.7%; in test [5] it was 97.9%; in test [6], 98.6%.
Take `C=C1C[C@H]2[C@@](C)(CO)C(=O)CC[C@]2(C)c2cc(O)c(C(C)C)cc21` [TRIPTOBENZENE M]: the inhibition at 10 µg/mL in test [1] is 7.5%; in [2], -29.1%; in test [3] it was 13.5%; in [4], 40.1%; in test [5] it was 55.6%; in [6], 54.1%.
Regarding `CC(C)c1ccc2c(c1)C(=O)C[C@H]1[C@@](C)(CO)C(=O)CC[C@]21C` [TRIPTOBENZENE N], the inhibition at 10 µg/mL in [1] is 13.3%; in [2], 15.4%; in test [3] it was 37.9%; in [4] it was -52.2%; in [5] it was 64.5%; in test [6] it was 42.3%.
For `C=C1C[C@H]2[C@@](C)(CO)[C@@H](O)CC[C@]2(C)C2=C1C(=O)C(C(C)C)=CC2=O` [TRIPTOQUINONE C], the inhibition at 10 µg/mL in test [1] was -29.5%; in [2], -24.6%; in [3], 16.4%; in [4], 66.4%; in [5] it was 64%; in test [6], 89%.
